Screening results as filed in PubChem BioAssay.
Shown are actives, neighbours in structure and some others; about 4.5% of the full set was active somewhere.
TAAR1 antag: human TAAR1 antagonism; CHO RD-HGA16 TAAR1, Fluo-8 calcium fluorescence, antagonist; inhibition, % at 3 µM; hit rate 1.5% among 360,000;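 active = inhibition above a per-plate cutoff, the mean inhibition of test compounds on that plate plus 3 SD, cut at about 49% in these data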
Target sequence (Q96RJ0 whole entry, looked up): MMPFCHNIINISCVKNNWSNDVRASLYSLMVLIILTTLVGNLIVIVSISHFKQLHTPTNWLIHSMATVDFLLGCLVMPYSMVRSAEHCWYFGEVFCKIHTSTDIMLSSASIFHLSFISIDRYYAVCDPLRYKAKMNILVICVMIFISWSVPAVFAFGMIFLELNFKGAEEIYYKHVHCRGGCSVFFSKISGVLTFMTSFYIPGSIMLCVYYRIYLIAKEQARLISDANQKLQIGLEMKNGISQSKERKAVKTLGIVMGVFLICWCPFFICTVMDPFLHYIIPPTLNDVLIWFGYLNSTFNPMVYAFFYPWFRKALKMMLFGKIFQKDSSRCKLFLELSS
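test system = CHO RD-HGA16 cells bearing hTAAR1 | replication = singlicate | controls = DMSO-only wells and EC80 β-PEA-stimulated wells | reagent = EC80 β-phenethylamine stimulus | read-out basis = percent inhibition of PEA-evoked calcium signal, max/basal emission ratio | schedule = seeding 17-24 h prior, 75-min 37 °C, 30-min RT dye loading | signal = kinetic Fluo-8 calcium fluorescence measurement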
GPR7 antagonist: antagonists of human GPR7 (neuropeptides B/W receptor 1); inhibition, % at 4.4 µM; P48145; GPR7-expressing cells, fluorescence antagonist assay; AID 1861; hit rate 1.1% among 290,000; in the data active = inhibition above about 16%, passing the limit was not always enough;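 also: cells stimulated with the agonist NPW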
OX1R antag-1: antagonists of human orexin 1 receptor (OX1R) | O43613 | OX1R-expressing cells, FRET antagonist read-out | inhibition, % at 6.6 µM | hit rate 1.8% among 330,000 | AID 485270; in the data active = inhibition mostly above about 38%, no sharp cut-off; inactive = mostly below about 40%
Target sequence (O43613 whole entry, looked up): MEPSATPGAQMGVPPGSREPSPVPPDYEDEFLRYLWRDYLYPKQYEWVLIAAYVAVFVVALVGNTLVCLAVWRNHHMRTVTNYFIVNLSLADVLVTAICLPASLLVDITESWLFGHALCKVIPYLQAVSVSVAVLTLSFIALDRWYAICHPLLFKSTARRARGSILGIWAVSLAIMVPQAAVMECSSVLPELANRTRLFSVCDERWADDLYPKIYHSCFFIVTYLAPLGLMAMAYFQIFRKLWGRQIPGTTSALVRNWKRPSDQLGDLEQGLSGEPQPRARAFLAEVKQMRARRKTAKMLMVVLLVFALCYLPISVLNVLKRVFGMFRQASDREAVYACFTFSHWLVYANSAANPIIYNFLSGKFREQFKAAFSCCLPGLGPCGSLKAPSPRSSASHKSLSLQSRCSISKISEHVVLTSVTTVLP
OX1R antag-2: blocks the human orexin 1 receptor | inhibition, % at 5 µM | O43613 | hit rate 0.43% among 330,000 | AID 434989 | CHO/OX1R cells, Fluo-8 calcium fluorescence, orexin A;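 active = inhibition above its plate's threshold, mean inhibition of all tested compounds on the plate plus 3 SD, cut at about 37% in these data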
TAAR1 ag: human TAAR1 agonism. Q96RJ0. CHO RD-HGA16 TAAR1, Fluo-8 calcium fluorescence; vehicle wells 0%, saturating PEA agonist 100%. activation, % at 3 µM. hit rate 0.99% among 360,000;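 active = activation above the mean activation of all test compounds in the run plus 3 SD, cut at about 38% in these data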
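Assay system – CHO-derived RD-HGA16 cells with stable Gα16 and human TAAR1 · Compound dosing – one-point dosing at 3 µM (nominal) · Incubation – 17-24 h seeding, 75 min 37 °C dye, 30 min RT · Measured by – kinetic Fluo-8 calcium fluorescence · Control set – DMSO vehicle as 0%, PEA at EC100 as 100% · Repeats – single well for each compound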
CHO parental Ca: signal in parental CHO cells, OX1R antagonist counter-screen; AID 463079; inhibition, % at 5.6 µM; parental CHO-K1, ATP-induced calcium, Fluo-8 fluorescence; hit rate 0.63% among 330,000;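 active = inhibition above that plate's mean sample inhibition plus 3 SD, cut at about 26% in these data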
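Test system: parental CHO cells; detection: calcium-sensitive Fluo-8 fluorescence; evaluation: percent inhibition of calcium signal; also added: ATP as calcium-mobilizing challenge; repeats: one well per compound; control set: ATP-challenged DMSO wells low, unchallenged DMSO wells high; compound: single nominal dose of 5.6 µM per compound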
Each line names hits and unclear results; the compound was inactive in the other large screens.

O=C(O)/C=C/C(=O)NCc1ccccc1	none
COc1ccc(OC)c(S(=O)(=O)Oc2ccc(N)c3ccccc23)c1	OX1R antag-1 43 (no result: GPR7 antagonist)
Nc1n[nH]c(-c2ccc([N+](=O)[O-])cc2[N+](=O)[O-])n1	OX1R antag-1 67
Cc1ccccc1S(=O)(=O)Cc1ccc(C(=O)N2CCN(c3cccc(C)c3C)CC2)o1	TAAR1 antag 73
CC(C)c1[nH]nc2c1C(c1ccc3c(c1)OCO3)NC2=O (centres undefined)	none (no result: GPR7 antagonist, OX1R antag-1, OX1R antag-2, CHO parental Ca)
CC(=O)Nc1ccc(NC(=O)CSc2ccc3nnc(-c4cccnc4)n3n2)cc1	none
COCCCn1c(=O)c2sccc2n2c(CCCC(=O)NCC3CCCO3)nnc12 (centres undefined)	none
O=C(CSc1n[nH]c(=O)[nH]c1=O)c1cccc([N+](=O)[O-])c1	OX1R antag-1 48
COc1ccc(C(C(=O)NCc2ccccc2)N(Cc2ccco2)C(=O)c2snc(C(N)=O)c2N)cc1 (centres undefined)	TAAR1 antag 64
Cn1cc([N+](=O)[O-])c(C(=O)Nc2ccc(C(=O)N3CCCCC3)cc2)n1	OX1R antag-1 73
Cc1cc(NS(=O)(=O)c2ccccc2)ccc1NS(=O)(=O)c1ccccc1	none (no result: GPR7 antagonist, OX1R antag-1, OX1R antag-2, CHO parental Ca)
O=C(O)c1ccc(S(=O)(=O)c2ccc([N+](=O)[O-])cc2[N+](=O)[O-])cc1	OX1R antag-1 57
O=C(/C=C/c1ccc([N+](=O)[O-])cc1)NC1CC2CCC1C2 (centres undefined)	none
Cc1ccc(S(=O)(=O)N(CC(=O)Nc2cc(C)ccc2C)C(=O)N2CCN(C)CC2)cc1	none (no result: GPR7 antagonist)
CNc1ccccc1C(C)(C)c1cc(-c2cccc(Br)c2)no1	CHO parental Ca 45
Cc1cc(-c2nnc(-c3ccccc3)c(-c3ccccc3)n2)c(C)o1	none
CC(=O)c1ccc(NC(=O)Nc2ccc(Cl)cc2)cc1	TAAR1 ag 42
O=C(O)CC1CCC1CC(=O)O (centres undefined)	none (no result: GPR7 antagonist, OX1R antag-1, OX1R antag-2, CHO parental Ca)
O=C(CCN1CCN(c2ccccc2)CC1)N/N=C/c1ccc([N+](=O)[O-])o1	OX1R antag-1 71
COCCn1c(SCC(=O)Nc2cc(C)on2)nnc1-c1ccccc1	none
O=[N+]([O-])c1ccc(Nc2cccc(F)c2)nc1	none
COc1ccccc1C(c1nnnn1Cc1ccccc1)N1CCN(C2CCCC2)CC1 (centres undefined)	none
O=C(NCCSc1c[nH]c2ccccc12)c1ccc(Br)o1	none
O=C(CN1CCOCC1)NNC(=O)c1ccc([N+](=O)[O-])cc1	OX1R antag-1 43
O=C1/C(=C/c2ccc(N3CCOCC3)o2)SC(=Nc2ccccc2)N1CCc1c[nH]c2ccccc12	OX1R antag-2 75.0, CHO parental Ca 92.0 (no result: TAAR1 antag, TAAR1 ag)
O=C(C1CCN(S(=O)(=O)N2CCC3(CC2)OCCO3)CC1)N1CCN(Cc2ccccc2)CC1	GPR7 antagonist 21
CC(=O)c1ccc(NC(=O)COC(=O)/C=C/c2cccs2)cc1	OX1R antag-1 50 (no result: GPR7 antagonist)
CC1Cc2cc(-c3csc(NC(=O)Cc4ccccc4)n3)ccc2N1S(C)(=O)=O (centres undefined)	TAAR1 antag 54
O=C(NC(=S)N1CCN(c2ccc([N+](=O)[O-])cc2)CC1)c1ccc(F)cc1	OX1R antag-1 55.9
CC1CCN(C(C(=O)Nc2ccc(C(C)C)cc2)c2ccc3c(c2)OCO3)CC1 (centres undefined)	CHO parental Ca 31
COc1ccc(C2=CC(=O)N(Nc3ccccc3)C2=O)cc1	none
CC(=O)[C@]1(O)Cc2c(O)c3c(c(O)c2[C@@H](O[C@H]2C[C@H](N)[C@H](O)[C@H](C)O2)C1)C(=O)c1ccccc1C3=O	OX1R antag-2 42, CHO parental Ca 37 (no result: TAAR1 antag, GPR7 antagonist, TAAR1 ag)
COc1cc(C(=O)NNC(=S)NC(=O)c2ccc3c(c2)OCO3)cc(OC)c1OC	TAAR1 ag 44
O=C(COc1nc2ccccc2nc1N1CCOCC1)Nc1cccc(S(=O)(=O)N2CCCCC2)c1	none
CCCN1CCCCC(NC(=O)c2ccc(-c3ccccc3)cc2)C1=O (centres undefined)	none (no result: GPR7 antagonist, OX1R antag-1, OX1R antag-2, CHO parental Ca)
O=C(CN1CCOCC1)NN=Cc1ccc([N+](=O)[O-])o1	none (no result: GPR7 antagonist, OX1R antag-1, OX1R antag-2, CHO parental Ca)
COc1ccc(-c2cc(C(=O)N3CCCC(C(F)(F)F)C3)c3ccccc3n2)cc1OC (centres undefined)	TAAR1 antag 50 (no result: GPR7 antagonist)
COc1ccc(CNC(=O)COC(=O)c2cccn2C)cc1	none (no result: GPR7 antagonist)
COc1ccc(N(C)S(=O)(=O)c2cccc(C(=O)Nc3nc4ccccc4[nH]3)c2)cc1	TAAR1 antag 55
O=C(NCCc1ccccc1)C(=O)NCC1OCCCN1S(=O)(=O)c1cc(F)ccc1F (centres undefined)	TAAR1 ag 40.2
Cc1ccc(NS(=O)(=O)c2ccc(C(=O)NCC3CCCO3)cc2)cc1 (centres undefined)	TAAR1 ag 40
CC(=O)N1CCN(c2ccc([N+](=O)[O-])c(NCC3CCCO3)c2)CC1 (centres undefined)	OX1R antag-1 78.5
O=C(/C=C/c1ccccc1)NC(=S)NNC(=O)Cc1cccs1	TAAR1 ag 53
CCN(C(=O)CSc1nnc(-c2ccccc2)o1)c1c(N)n(Cc2ccccc2)c(=O)[nH]c1=O	OX1R antag-1 70
O=C(NS(=O)(=O)c1ccc(NC(=O)C2CCCO2)cc1)c1ccccc1 (centres undefined)	none
CCOC(=O)c1c(CN2CCN(C)CC2)n(C)c2cc(Br)c(OC)cc12	GPR7 antagonist 19.1
Cc1oc(-c2ccccc2)cc1C(=O)Nc1cccc2ccccc12	none
c1ccc(CNc2c(-c3cccc(SC4CCCCC4)c3)nc3ccccn23)cc1	TAAR1 antag 55, OX1R antag-2 73, CHO parental Ca 82 (no result: GPR7 antagonist)
O=C(NCc1ccccc1)C1Cc2c(-c3ccc4c(c3)OCO4)ccnc2O1 (centres undefined)	none (no result: GPR7 antagonist, OX1R antag-1, OX1R antag-2, CHO parental Ca)
O=C(N/N=C/c1cc(Cl)ccc1O)C(=O)Nc1ccccc1OC(F)(F)C(F)F	OX1R antag-1 69
CC(=O)c1cccc(N(C(=O)CNC(=O)c2ccco2)C(C(=O)NC2CCCC2)c2ccncc2)c1 (centres undefined)	none
COc1ccc(CNC(=O)CCc2ccc(S(=O)(=O)N3CCCCCC3)cc2)cc1OC	none (no result: GPR7 antagonist, OX1R antag-1, OX1R antag-2, CHO parental Ca)
Cc1ccc(C2(C)NC(=O)N(CC(=O)Nc3cccnc3Cl)C2=O)cc1 (centres undefined)	none
OCc1ccc2c(c1)c(-c1ccc3c(c1)OCCO3)c(-c1ccccc1)n2-c1ccccc1	TAAR1 antag 62 (no result: GPR7 antagonist)
CN1C(=O)c2cccc(NC(=O)Cc3ccccc3)c2C1=O	none
